Experimental data as given in ChEMBL document CHEMBL1138796, “Novel 5-HT7 receptor inverse agonists. Synthesis and molecular modeling of arylpiperazine- and 1,2,3,4-tetrahydroisoquinoline-based arylsulfonamides” (J Med Chem, 2004).
“And” between values parts separate entries of the source, which are not always exact repeats. Equal values may be shown once.

Experiments:
[1] = pKa; format: physicochemical
[2] = Partition coefficient (logP); format: physicochemical; details: octanol/water
[3] = target: 5-hydroxytryptamine receptor 7 (Rattus norvegicus, UniProt P32305); test: Binding affinity towards rat 5-HT7 receptor expressed in HEK cells; format: cell-based, HEK293
Chain of 5-hydroxytryptamine receptor 7 (P32305 whole entry): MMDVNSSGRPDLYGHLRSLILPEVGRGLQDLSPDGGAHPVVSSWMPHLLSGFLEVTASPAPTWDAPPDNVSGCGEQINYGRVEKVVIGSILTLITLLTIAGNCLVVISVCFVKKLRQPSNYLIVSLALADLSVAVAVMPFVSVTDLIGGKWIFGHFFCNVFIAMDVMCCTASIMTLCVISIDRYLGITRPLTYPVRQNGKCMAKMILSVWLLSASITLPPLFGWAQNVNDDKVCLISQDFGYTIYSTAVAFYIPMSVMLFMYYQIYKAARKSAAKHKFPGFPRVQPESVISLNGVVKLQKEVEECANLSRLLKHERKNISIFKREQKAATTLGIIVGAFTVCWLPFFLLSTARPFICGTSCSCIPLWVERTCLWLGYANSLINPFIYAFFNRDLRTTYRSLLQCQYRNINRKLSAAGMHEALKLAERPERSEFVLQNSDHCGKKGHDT
Method in brief: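 Membranes of HEK cells expressing rat 5-HT7, resuspended in 50 mM Tris HCl pH 7.4 with 0.5 mM EDTA, 10 mM MgSO4, 2 mM CaCl2, 10 µM pargyline, 0.1% ascorbic acid; 20 µg protein with 0.3 nM [3H]5-CT, 2 h at room temperature; nonspecific binding with 10 µM 5-HT; filtration, scintillation counting; IC50 by log regression, Ki via Cheng-Prusoff.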

[4] = target: 5-hydroxytryptamine receptor 7 (Rattus norvegicus) (UniProt P32305); test: Effect on basal adenylate cyclase activity relative to potency of methiothepin using rat 5-HT7 receptor expressed in HEK cells; format: cell-based; details: HEK293
Chain of 5-hydroxytryptamine receptor 7 (Rattus norvegicus) (P32305 whole entry): as above

SMILES	pKa [1]	logP ([2]; read-out: logP)	Ki [3]	cAMP [4] [%]	logP [2]
COc1ccc2c(c1)c(CCN(C)C)cn2C	9.2	2.7	1180 nM	-7	–
COc1ccc(S(=O)(=O)NCCCN2CCN(c3ccccc3OC)CC2)cc1	7.5	2.1	100 nM	-35	–
CCN(CCCN1CCc2cc(OC)ccc2C1)S(=O)(=O)c1ccc(OC)cc1	7.4	3.3	29 nM	-94	–
Cc1cccc(S(=O)(=O)N2CCC[C@@H]2CCN2CCC(C)CC2)c1 [SB-258741]	10.4	3.7	3 nM	–	–
COc1ccc2c(c1)CCN(CCCNS(=O)(=O)c1ccccc1)C2	7	2.3	75 nM	-36	–
COc1ccc2[nH]cc(C3=CCN(Cc4ccccc4)CC3)c2c1	7.7	4.3	1100 nM	-65	–
COc1ccc2c(c1)CCN(CCCNS(=O)(=O)c1cccc3ccccc13)C2	7	3.6	360 nM	-104	–
CC1CCN(CC[C@H]2CCCN2S(=O)(=O)c2cccc(O)c2)CC1	10.4	2.7	1 nM	–	–
CCN(CCCN1CCc2cc(OC)ccc2C1)S(=O)(=O)c1ccc(C)cc1	7.4	3.8	11 nM	-95	–
CCN(CCCN1CCc2cc(OC)ccc2C1)S(=O)(=O)c1ccccc1	7.4	3.1	54 nM	-93	–
CC1CCN(CC[C@H]2CCCN2S(=O)(=O)c2cccc3ccccc23)CC1	10.4	4.2	10 nM	–	–
COc1ccc2c(c1)CCN(CCCNS(=O)(=O)c1ccc(C)cc1)C2	7	3	520 nM	-61	–
COc1ccc2c(c1)N(CCN(C)C)CCO2	8.6	1.6	1180 nM and 1100 nM	–	1.6
COc1ccc(S(=O)(=O)NCCCN2CCc3cc(OC)ccc3C2)cc1	7	2.5	1200 nM	-84	–
CCN(CCCN1CCN(c2ccccc2OC)CC1)S(=O)(=O)c1ccc(C)cc1	–	–	19 nM	-93	–
CCN(CCCN1CCc2cc(OC)ccc2C1)S(=O)(=O)c1cccc2ccccc12	7.4	4.3	19 nM	-91	–
COc1ccccc1N1CCN(CCNS(=O)(=O)c2ccc(C)cc2)CC1	7.4	2.2	75 nM	-66	–
COc1ccccc1N1CCN(CCCNS(=O)(=O)c2ccc(C)cc2)CC1	7.5	2.6	52 nM	-20	–
CSc1ccc2c(c1)[C@@H](N1CCN(C)CC1)Cc1ccccc1S2	8.1	3.4	–	-100	–
